Data reported in publication PMC4873341 (Molecular cancer therapeutics, 2016).
Read-outs that look alike come from different tables or passages of the source.

Tests used:
[1] = tested on: ASZ and BSZ basal cell carcinoma cells; test: Quantitative PCR of Gli1 transcript in ASZ and BSZ basal cell carcinoma cells; assay type: cell-based, murine; details: posaconazole 1 μM; KAAD-cyclopamine 40 nM; GDC-0449 40 nM; 2 days
[2] = tested on: drug-resistant SMO mutants (D477G, E522K, G457S, S392N, D388N, N223D, L225R); assay type: cell-based, murine
Hh pathway = assay type: cell-based; details: for Hh pathway inhibition by single drug at subtherapeutic dose: posaconazole 1 μM, KAAD-cyclopamine 10 nM, vismodegib 20 nM, SHHN CM; for Induction of Hh pathway activation by sterol alone: Shh-Light2 cells, absence of SHHN conditioned medium
Hh pathway (SMO) [3] = test: SHH-Light2 reporter assay stimulated with SAG; assay type: cell-based; details: for EC50: read-out: EC50 of SAG
SMO = SMO (Mus musculus, UniProt P56726); test: Fluorescent BODIPY-cyclopamine competition assay; assay type: binding; details: BODIPY-cyclopamine 5 nM
[4] = tested on: cytochrome P450 (CYP) 3A4; details: cited from earlier work
SMOA1 (SMO W539L) mutant = assay type: cell-based; details: Shh-Light2 SmoA1 cells
CYP2C9 = details: cited from earlier work
CYP 2D6 = details: cited from earlier work
CYP 1A2 = details: cited from earlier work
[5] = Plasma pharmacokinetic study, single oral dose; assay type: in vivo, Balb-c mice; details: for AUC(0-t) / Cmax: Balb-c, mouse, plasma, po
Summary of the method: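 Balb-c mice, given acidified drinking water (pH 2.5), received one oral gavage of test-compound oral suspension diluted in sterile water (30 or 60 mg/kg). Mice were killed at various times. Plasma was extracted with methanol/formic acid containing tolbutamide internal standard and analysed by LC-MS/MS (C18 column). Parameters came from noncompartmental analysis; 3 mice per time point, mean ± S.D.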

[6] = tested on: Hh pathway (Ptch-/- murine embryonic fibroblast cells); assay type: cell-based; details: Mus musculus, read-out: IC50 of Hh pathway inhibition
CYP 2E1 = details: cited from earlier work
[7] = tested on: SMO accumulation in primary cilia; assay type: cell-based; details: SHHN and posaconazole 7.5 μM; ~87% with SHHN and vehicle; p < 0.0001
Summary of the method: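 NIH-3T3 cells were stimulated with SHHN conditioned medium together with 7.5 μM test compound or vehicle. Cells were immunostained for SMO (rabbit polyclonal, 1:750) and acetylated tubulin (mouse monoclonal, 1:1000), then detected with AlexaFluor 488 and 594 secondaries. Confocal images were scored for the percentage of primary cilia with SMO; mean ± S.D. of at least 7 fields.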

CYP 2C8 = details: cited from earlier work
Hh pathway (SMO) [8] = test: SHH-Light2 reporter assay stimulated with 20; assay type: cell-based
[9] = tested on: Hh pathway in allografted BCC tumors; test: Gli1 mRNA in allografted BCC tumors; assay type: in vivo, mice; details: 30 or 60 mg/kg twice per day by oral gavage for 5 days; p = 0.0224, p = 0.0033
[10] = tested on: murine Ptch+/-;p53-/- BCC allografts; test: Tumor growth of subcutaneous BCC allografts; assay type: in vivo, mice; details: 30 mg/kg or 60 mg/kg twice-daily, oral gavage; p < 0.005
BCC tumors = test: Necrosis scoring of H&E sections of BCC tumors; assay type: in vivo, mice; details: posaconazole treated vs vehicle control; p = 0.0028
CYP2C19 = details: cited from earlier work
SMO-G457S = assay type: cell-based, murine
[11] = higher than human values of ref 41
[12] = increasing concentrations of posaconazole

Chain of SMO (P56726 33-793): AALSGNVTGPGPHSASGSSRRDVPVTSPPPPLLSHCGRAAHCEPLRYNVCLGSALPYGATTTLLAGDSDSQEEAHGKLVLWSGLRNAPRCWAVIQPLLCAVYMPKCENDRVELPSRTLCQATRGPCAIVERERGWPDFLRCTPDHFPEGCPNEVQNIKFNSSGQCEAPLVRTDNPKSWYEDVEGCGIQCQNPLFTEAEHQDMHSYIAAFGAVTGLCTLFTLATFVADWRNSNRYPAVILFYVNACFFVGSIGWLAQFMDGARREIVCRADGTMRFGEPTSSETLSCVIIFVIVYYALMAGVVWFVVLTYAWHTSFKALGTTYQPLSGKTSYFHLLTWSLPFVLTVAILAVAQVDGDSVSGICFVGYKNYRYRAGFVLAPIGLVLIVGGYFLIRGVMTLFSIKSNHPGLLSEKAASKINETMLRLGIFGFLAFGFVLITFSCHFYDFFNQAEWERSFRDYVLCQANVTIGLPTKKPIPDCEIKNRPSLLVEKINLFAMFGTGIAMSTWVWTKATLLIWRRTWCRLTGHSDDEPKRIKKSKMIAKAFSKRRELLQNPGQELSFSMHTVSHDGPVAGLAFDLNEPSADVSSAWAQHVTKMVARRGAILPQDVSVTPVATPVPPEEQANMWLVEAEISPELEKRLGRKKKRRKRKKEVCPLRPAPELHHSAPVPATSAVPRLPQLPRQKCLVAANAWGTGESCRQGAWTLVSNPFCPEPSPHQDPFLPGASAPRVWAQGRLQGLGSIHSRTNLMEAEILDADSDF

## CS(=O)(=O)c1ccc(C(=O)Nc2ccc(Cl)c(-c3ccccn3)c2)c(Cl)c1 [vismodegib]
[1]
  Pathway inhibition as measured by Gli1 mRNA, single drug: significantly inhibited the pathway
[2]; vismodegib 0.5 μM (~40x IC50)
  Response of vismodegib-resistant SMO mutants (D477G, E522K): resistant
Hh pathway
  Hh pathway inhibition by single drug at subtherapeutic dose: partially inhibited the Hh pathway

## CC1=C2C[C@H]3[C@@H](CC=C4CC(=O)CC[C@@]43C)[C@@H]2CC[C@]12O[C@@H]1C[C@H](C)CN(CCNC(=O)CCCCCNC(=O)CCc3ccccc3)[C@H]1[C@H]2C [KAAD-cyclopamine]
[1]
  Pathway inhibition as measured by Gli1 mRNA, single drug: significantly inhibited the pathway
Hh pathway (SMO) [3]; KAAD-cyclopamine 20 nM (1x IC50)
  Shift (increase) of the EC50 of SAG: ~ 3.5 fold
SMO; KAAD-cyclopamine 200 nM and 400 nM
  Fluorescence of BODIPY-cyclopamine bound to SMO: reduced the fluorescence of BD bound to SMO to baseline levels
Hh pathway
  Hh pathway inhibition by single drug at subtherapeutic dose: partially inhibited the Hh pathway
Hh pathway; read-out: IC50 of Hh pathway inhibition (given as 1x IC50), SHH-Light2 cells
  IC50: 0.02 µM

## CC(C)=CCC[C@@H](C)[C@H]1CC[C@H]2[C@@H]3CC=C4C[C@@H](O)CC[C@]4(C)[C@H]3CC[C@]12C [desmosterol]
Hh pathway
  Induction of Hh pathway activation by sterol alone: insufficient to induce Hh pathway activation

## C[C@@H](c1ncncc1F)[C@](O)(Cn1cncn1)c1ccc(F)cc1F [voriconazole]
Hh pathway; Shh Light2, read-out: No detectable inhibition of the Hh pathway up to
  IC50: > 40 µM

## CC[C@@H]([C@H](C)O)n1ncn(-c2ccc(N3CCN(c4ccc(OC[C@@H]5CO[C@@](Cn6cncn6)(c6ccc(F)cc6F)C5)cc4)CC3)cc2)c1=O [posaconazole]
[1]
  Pathway inhibition as measured by Gli1 mRNA, single drug: significantly inhibited the pathway
[2]; Smo-/- fibroblasts, SHHN CM
  Activity against drug-resistant SMO mutants, single drug: showed inhibitory activity against all of the tested drug-resistant SMO mutants
[4]
  CYP3A4 inhibition: inhibits
SMOA1 (SMO W539L) mutant
  Inhibition of pathway activity: no inhibitory effect
CYP2C9
  CYP2C9 inhibition: does not inhibit
CYP 2D6
  CYP2D6 inhibition: does not inhibit
Hh pathway (SMO) [3]; posaconazole 0 to 7.5 μM
  Effect on maximal induction of pathway activation by SAG: significantly decreased the maximal induction of pathway activation
  Effect on the EC50 of SAG: did not significantly alter the EC50 of SAG
CYP 1A2
  CYP1A2 inhibition: does not inhibit
[5]; 30 mg/kg
  AUC(0-t): 245 µg·h/mL
  Cmax: 16.1 µg/mL
[5]; 60 mg/kg
  AUC(0-t): 288 µg·h/mL
  Cmax: 15.9 µg/mL
[5]; [11]
  AUC0-24h, murine 30 mg/kg relative to human 800 mg single dose: ~ 5 x
  Plasma Cmax, murine 30 mg/kg relative to human 800 mg single dose: ~ 12 x
[6]
  IC50: 0.986 µM
CYP 2E1
  CYP2E1 inhibition: does not inhibit
[7]
  Primary cilia with SMO accumulation: ~ 16%
CYP 2C8
  CYP2C8 inhibition: does not inhibit
Hh pathway (SMO) [8]; Shh Light2, read-out: IC50 of pathway activation by 20(S)-hydroxycholesterol
  IC50: 0.164 µM
Hh pathway (SMO) [8]; [12]
  Effect on maximal pathway activation of 20(S)-hydroxycholesterol: decreased maximal pathway activation
  Effect on the EC50 of 20(S)-hydroxycholesterol: did not significantly alter the EC50 of the oxysterol
[9]
  Hh pathway inhibition in tumors as measured by Gli1 mRNA: significant inhibition of the Hh pathway
SMO; increasing concentrations up to 10 μM
  Fluorescence of BODIPY-cyclopamine bound to SMO: did not significantly decrease the fluorescence
[10]
  Tumor growth compared to vehicle control: significantly suppressed tumor growth
BCC tumors
  Tumor necrosis (necrosis score 0-3): significant levels of necrosis
Hh pathway; increasing concentrations of KAAD-cyclopamine
  Decrease of the IC50 of posaconazole by KAAD-cyclopamine: ~ 2.5 fold
Hh pathway
  Hh pathway inhibition by single drug at subtherapeutic dose: partially inhibited the Hh pathway

## CC(C)CCC[C@@H](C)[C@H]1CC[C@H]2C3=CC[C@H]4C[C@@H](O)CC[C@]4(C)[C@H]3CC[C@]12C [lathosterol]
Hh pathway
  Induction of Hh pathway activation by sterol alone: insufficient to induce Hh pathway activation

## CNC1CCC(N(Cc2cccc(-c3ccncc3)c2)C(=O)c2sc3ccccc3c2Cl)CC1 (stereo not drawn) [SAG]
Hh pathway (SMO) [3]; 0 nM KAAD-cyclopamine
  EC50: 0.034 µM
Hh pathway (SMO) [3]; with 100 nM KAAD-cyclopamine
  EC50: 0.244 µM

## CC(O)C(C)n1ncn(-c2ccc(N3CCN(c4ccc(OCC5COC(Cn6cncn6)(c6ccc(Cl)cc6Cl)O5)cc4)CC3)cc2)c1=O (stereo not drawn) [hydroxy-itraconazole]
[4]
  CYP3A4 inhibition: strong inhibitors and substrates
CYP2C19
  CYP2C19 inhibition: weaker inhibitors
CYP2C9
  CYP2C9 inhibition: weaker inhibitors

## CCC(C)n1ncn(-c2ccc(N3CCN(c4ccc(OCC5COC(Cn6cncn6)(c6ccc(Cl)cc6Cl)O5)cc4)CC3)cc2)c1=O (stereo not drawn) [itraconazole]
[4]
  CYP3A4 inhibition: strong inhibitors and substrates
CYP2C19
  CYP2C19 inhibition: weaker inhibitors
CYP2C9
  CYP2C9 inhibition: weaker inhibitors

## Cc1c(C(=O)Nc2ccc(N3C[C@@H](C)O[C@@H](C)C3)nc2)cccc1-c1ccc(OC(F)(F)F)cc1 [sonidegib]
[2]; sonidegib 0.5 μM (~80x IC50)
  Response of sonidegib-resistant SMO mutants: resistant
SMO-G457S; sonidegib 0.05 μM
  Response of SMO-G457S: resistant
SMO-G457S; sonidegib 0.5 μM
  Response of SMO-G457S: inhibited

## CC(C)CCC[C@@H](C)[C@H]1CC[C@H]2[C@@H]3CC=C4C[C@@H](O)CC[C@]4(C)[C@H]3CC[C@]12C [cholesterol]
Hh pathway
  Induction of Hh pathway activation by sterol alone: insufficient to induce Hh pathway activation
